Drawing on ChEMBL document CHEMBL1139245, “Synthesis and antiinflammatory activity of some new 1,3,5-trisubstituted pyrazolines bearing benzene sulfonamide” (Bioorg Med Chem Lett, 2009), this text covers Activity and inhibition for 20 molecules.

In data set [1] the test system is Rattus norvegicus. The experiment in a line: Antiinflammatory activity in carrageenan-induced Wistar rat paw edema model assessed as increase in paw volume at 20 mg/kg, po measured 5 hrs after carrageenan challenge relative to control. The class given is functional. The method in brief:
(§1)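 Wistar rats of either sex (150–175 g), fasted 16 h overnight, groups of six; compound dosed orally at 20 mg/kg bw. 30 min later 0.1 ml of 1% carrageenan in normal saline injected into subplantar aponeurosis of left hind paw. Paw volume read by plethysmometer at 0, 3 and 5 h; increase in volume (ml, SEM) and % inhibition versus control.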
For orientation: Carrageenan injected into the paw causes an acute inflammation.

The subject of data set [2] is Rattus norvegicus. The experiment in a line: Antiinflammatory activity in carrageenan-induced Wistar rat paw edema model assessed as increase in paw volume at 20 mg/kg, po measured 3 hrs after carrageenan challenge relative to control. The class given is functional. The method in brief:
as §1

The subject of data set [3] is Rattus norvegicus. The experiment in a line: Gastrointestinal toxicity in Wistar rat assessed as induction of gastric ulceration at 60 mg/kg, po. The class given is organism-based, Stomach. More on the design: dose 60 mg/kg, route oral. Particulars: in vivo. The method, boiled down:
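Acute gastric ulcerogenicity in Wistar rats given 60 mg/kg bw orally. Animals sacrificed under deep ether anesthesia 6 h after treatment. Stomachs removed and opened along the greater curvature, then examined for lesions or bleeding.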

Data set [4] deals with Prostaglandin G/H synthase 2 (Ovis aries) (UniProt P79208). The experiment in a line: Inhibition of recombinant COX2 at 0.05 uM.
Data set [5] has as its target Prostaglandin G/H synthase 1 (Ovis aries) (UniProt P05979). The experiment in a line: Inhibition of recombinant COX1 at 0.05 uM.

Structures are written as SMILES.

Sequence of Prostaglandin G/H synthase 1 (Ovis aries) (P05979 whole entry, looked up): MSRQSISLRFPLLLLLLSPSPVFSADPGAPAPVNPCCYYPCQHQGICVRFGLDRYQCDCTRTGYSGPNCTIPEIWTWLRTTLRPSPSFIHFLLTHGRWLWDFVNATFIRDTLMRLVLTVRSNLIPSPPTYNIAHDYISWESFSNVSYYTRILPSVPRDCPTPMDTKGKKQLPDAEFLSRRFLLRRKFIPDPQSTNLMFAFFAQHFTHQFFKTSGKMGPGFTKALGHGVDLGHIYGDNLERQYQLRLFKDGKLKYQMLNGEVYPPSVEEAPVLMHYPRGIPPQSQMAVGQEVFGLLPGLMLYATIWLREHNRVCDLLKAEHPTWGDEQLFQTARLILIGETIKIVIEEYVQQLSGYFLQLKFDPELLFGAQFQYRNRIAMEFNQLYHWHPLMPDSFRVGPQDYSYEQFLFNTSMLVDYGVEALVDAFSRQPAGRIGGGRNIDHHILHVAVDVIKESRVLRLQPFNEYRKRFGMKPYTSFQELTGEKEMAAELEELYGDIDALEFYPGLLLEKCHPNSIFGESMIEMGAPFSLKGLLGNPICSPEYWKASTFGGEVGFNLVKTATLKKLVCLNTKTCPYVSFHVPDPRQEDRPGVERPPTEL
Sequence of Prostaglandin G/H synthase 2 (Ovis aries) (P79208 whole entry, looked up): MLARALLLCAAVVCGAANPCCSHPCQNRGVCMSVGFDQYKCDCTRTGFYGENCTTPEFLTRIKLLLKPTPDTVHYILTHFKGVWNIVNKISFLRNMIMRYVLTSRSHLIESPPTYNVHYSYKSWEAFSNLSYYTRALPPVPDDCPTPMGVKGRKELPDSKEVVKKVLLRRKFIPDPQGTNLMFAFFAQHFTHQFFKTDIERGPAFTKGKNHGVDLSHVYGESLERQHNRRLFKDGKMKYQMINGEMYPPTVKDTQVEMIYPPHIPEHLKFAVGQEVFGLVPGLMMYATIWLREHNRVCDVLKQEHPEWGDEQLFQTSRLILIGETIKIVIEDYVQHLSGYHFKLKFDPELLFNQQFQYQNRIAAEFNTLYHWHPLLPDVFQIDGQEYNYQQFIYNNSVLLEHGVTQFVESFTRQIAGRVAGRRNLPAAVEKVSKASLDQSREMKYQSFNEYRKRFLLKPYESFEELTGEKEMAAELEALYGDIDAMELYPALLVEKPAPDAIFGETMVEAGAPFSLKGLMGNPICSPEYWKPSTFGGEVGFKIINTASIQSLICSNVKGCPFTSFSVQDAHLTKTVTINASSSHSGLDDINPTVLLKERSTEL

For the molecule `COc1ccc(C2=NN(c3ccc(S(N)(=O)=O)cc3)C(c3ccc(Cl)cc3)C2)c(OC)c1` (stereo unspecified), the Activity is recorded as 6.6% in the data set with Rattus norvegicus [1] and 25% in the data set with Rattus norvegicus [2].

Take `COc1ccc(C2=NN(c3ccc(S(N)(=O)=O)cc3)C(c3ccc(N(C)C)cc3)C2)c(OC)c1` (stereo unspecified): the Activity entry in the data set with Rattus norvegicus [3] is recorded as “Non-toxic”; in the data set with Rattus norvegicus [1] it was 79.6%; in the data set on Rattus norvegicus [2], 79.6%. The inhibition (as a rule, how much of the control response was suppressed) in data set [4] worked out at 50%; in data set [5], 60.9%.

Consider `COc1ccc(C2=NN(c3ccc(S(N)(=O)=O)cc3)C(c3cc(OC)c(OC)c(OC)c3)C2)c(O)c1` (stereo unspecified), for which the Activity with Rattus norvegicus [1] and in the data set on Rattus norvegicus [2] was 0% in each case.

Turning to `COc1ccc(C2CC(c3c(O)ccc4c(C)cc(=O)oc34)=NN2c2ccc(S(N)(=O)=O)cc2)cc1` (stereo unspecified), the Activity with Rattus norvegicus [1] amounted to 10.6%; in the data set on Rattus norvegicus [2], 20%.

As for `COc1ccc(C2=NN(c3ccc(S(N)(=O)=O)cc3)C(c3ccccc3)C2)c(O)c1` (stereo unspecified), the Activity with Rattus norvegicus [1] and in the data set with Rattus norvegicus [2] was 0% each time.

`COc1ccc(C2CC(c3ccccc3O)=NN2c2ccc(S(N)(=O)=O)cc2)cc1` (stereo unspecified): the values for the Activity in the data set with Rattus norvegicus [1] and with Rattus norvegicus [2] were 41.3% and 50%, respectively.

In the case of `COc1ccc(C2=NN(c3ccc(S(N)(=O)=O)cc3)C(c3ccc(OC)c(OC)c3)C2)c(O)c1` (stereo unspecified), the Activity stood at 13% in the data set with Rattus norvegicus [1] and 9% in the data set on Rattus norvegicus [2].

For the molecule `Cc1cc(=O)oc2c(C3=NN(c4ccc(S(N)(=O)=O)cc4)C(c4cccc(O)c4)C3)c(O)ccc12` (stereo unspecified), the values for the Activity in the data set on Rattus norvegicus [1] and in the data set with Rattus norvegicus [2] were 30.6% and 20%, respectively.

Regarding `Cc1ccc(-c2cc(C(F)(F)F)nn2-c2ccc(S(N)(=O)=O)cc2)cc1` [CELECOXIB], in the data set on Rattus norvegicus [1], the Activity was determined as 40%.

With `COc1ccc(C2=NN(c3ccc(S(N)(=O)=O)cc3)C(c3cccc(O)c3)C2)c(OC)c1` (stereo unspecified), the Activity in the data set on Rattus norvegicus [1] is on record as 5.3%; with Rattus norvegicus [2], 26.6%.

Regarding `COc1ccc(C2CC(c3ccc(OC)cc3O)=NN2c2ccc(S(N)(=O)=O)cc2)cc1` (stereo unspecified), the Activity in the data set with Rattus norvegicus [1] was found to be 37.3%; with Rattus norvegicus [2], 27%.

Take `COc1ccc(C2=NN(c3ccc(S(N)(=O)=O)cc3)C(c3cccc(O)c3)C2)c(O)c1` (stereo unspecified): the Activity in the data set with Rattus norvegicus [1] is listed as 8.3%; with Rattus norvegicus [2] it was 33.3%.

For the molecule `COc1ccc(C2=NN(c3ccc(S(N)(=O)=O)cc3)C(c3ccccc3)C2)c(OC)c1` (stereo unspecified), the Activity result was “Non-toxic” with Rattus norvegicus [3], 66.5% in the data set with Rattus norvegicus [1] and 70% in the data set with Rattus norvegicus [2]. For the same molecule, the inhibition is 85.7% in data set [4] and 73.2% in data set [5].

`COc1ccc(C2=NN(c3ccc(S(N)(=O)=O)cc3)C(c3cccc([N+](=O)[O-])c3)C2)c(OC)c1` (stereo unspecified): the Activity entry with Rattus norvegicus [3] was “Non-toxic”; with Rattus norvegicus [1], 57.6%; with Rattus norvegicus [2], 68.8%. Besides, the inhibition in data set [4] was found to be 42.9%; in data set [5], 58.8%.

As to `COc1ccc(C2=NN(c3ccc(S(N)(=O)=O)cc3)C(c3cc(OC)c(OC)c(OC)c3)C2)c(OC)c1` (stereo unspecified), the Activity result in the data set with Rattus norvegicus [3] was “Non-toxic”; with Rattus norvegicus [1], 76.6%; in the data set with Rattus norvegicus [2], 83.3%. The results for the inhibition in data set [4] and in data set [5] were 38.6% and 30%, respectively.

With `COc1ccc(C2CC(c3ccc(OC)cc3OC)=NN2c2ccc(S(N)(=O)=O)cc2)cc1` (stereo unspecified), the values for the Activity with Rattus norvegicus [1] and in the data set with Rattus norvegicus [2] were 10.6% and 49.3%, respectively.

Take `COc1ccc(C2=NN(c3ccc(S(N)(=O)=O)cc3)C(c3ccccc3Cl)C2)c(O)c1` (stereo unspecified): the Activity turned out to be 35.3% in the data set with Rattus norvegicus [1] and 60% with Rattus norvegicus [2].

As for `COc1ccc(C2=NN(c3ccc(S(N)(=O)=O)cc3)C(c3ccc(Cl)cc3)C2)c(O)c1` (stereo unspecified), the Activity with Rattus norvegicus [1] is reported as 46.3%; in the data set with Rattus norvegicus [2], 28.6%.

`COc1ccc(C2CC(c3ccccc3O)=NN2c2ccc(S(N)(=O)=O)cc2)cc1OC` (stereo unspecified): the Activity was 10.6% with Rattus norvegicus [1] and 52% with Rattus norvegicus [2].

Regarding `COc1ccc(C2=NN(c3ccc(S(N)(=O)=O)cc3)C(c3ccccc3Cl)C2)c(OC)c1` (stereo unspecified), the Activity is given as 46.3% in the data set on Rattus norvegicus [1] and 26.3% in the data set with Rattus norvegicus [2].
